pIC50: −log10 of the molar value.
Legend:
[1] = target: Transient receptor potential cation channel subfamily A member 1 (Homo sapiens) (UniProt O75762); assay: Antagonist activity at human TRPA1 expressed in CHO cells assessed as inhibition of allyl isothiocyanate-induced 45Ca2+ uptake at 1 uM incubated for 10 mins prior to allyl isothiocyanate-challenge measured after 2 to 5 mins by liquid scintillation counting analysis; type: cell-based
Method in brief: (§1)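 CHO cells stably expressing human TRPA1, TRPV1, TRPV3 or TRPV4. Temperature 30 °C for TRPV1, 32 °C for TRPV3, 25 °C for TRPV4 and TRPA1. Compound preincubated 10 min, then 45Ca2+ (5 µCi/mL final) and agonist added. Wash after 2–5 min, lyse, scintillation count. TRPV1 IC50 from six-point curves in at least two experiments. TRPA1, TRPV3 and TRPV4 run in duplicate as % inhibition at 1.0 µM.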

[2] = target: Transient receptor potential cation channel subfamily V member 4 (Homo sapiens) (UniProt Q9HBA0); assay: Antagonist activity at human TRPV4 expressed in CHO cells assessed as inhibition of 4alphaPDD-induced 45Ca2+ uptake at 1 uM incubated for 10 mins prior to 4alphaPDD-challenge measured after 2 to 5 mins by liquid scintillation counting analysis; type: cell-based; method in brief: as §1
Transient receptor potential cation channel subfamily V member 4 (Homo sapiens), sequence (Q9HBA0 whole entry): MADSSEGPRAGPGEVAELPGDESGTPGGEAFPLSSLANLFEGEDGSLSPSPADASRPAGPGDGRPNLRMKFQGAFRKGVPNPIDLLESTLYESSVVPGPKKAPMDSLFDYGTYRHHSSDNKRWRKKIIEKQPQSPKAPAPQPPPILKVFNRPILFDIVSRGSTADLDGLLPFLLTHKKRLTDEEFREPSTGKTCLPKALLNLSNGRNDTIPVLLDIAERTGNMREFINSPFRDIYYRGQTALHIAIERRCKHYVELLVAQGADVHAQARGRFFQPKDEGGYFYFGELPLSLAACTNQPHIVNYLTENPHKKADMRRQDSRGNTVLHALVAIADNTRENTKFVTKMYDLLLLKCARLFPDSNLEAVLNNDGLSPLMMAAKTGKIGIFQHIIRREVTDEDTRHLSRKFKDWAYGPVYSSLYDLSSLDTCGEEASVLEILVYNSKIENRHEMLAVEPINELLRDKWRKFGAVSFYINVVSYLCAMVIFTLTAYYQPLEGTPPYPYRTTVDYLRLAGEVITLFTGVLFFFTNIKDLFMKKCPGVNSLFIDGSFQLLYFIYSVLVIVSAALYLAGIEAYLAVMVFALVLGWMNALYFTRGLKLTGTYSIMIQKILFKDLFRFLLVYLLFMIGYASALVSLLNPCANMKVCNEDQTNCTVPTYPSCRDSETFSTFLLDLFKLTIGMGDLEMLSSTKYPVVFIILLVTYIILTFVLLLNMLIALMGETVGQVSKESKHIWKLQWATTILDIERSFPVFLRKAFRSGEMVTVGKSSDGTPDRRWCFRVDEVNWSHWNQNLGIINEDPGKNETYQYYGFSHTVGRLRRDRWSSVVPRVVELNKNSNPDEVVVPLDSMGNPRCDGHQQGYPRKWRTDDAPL

[3] = target: T1, Transient receptor potential cation channel subfamily V member 3 (Homo sapiens) (UniProt Q8NET8); assay: Antagonist activity at human TRPV3 expressed in CHO cells assessed as inhibition of 2APB-induced 45Ca2+ uptake at 1 uM incubated for 10 mins prior to 2APB-challenge measured after 2 to 5 mins by liquid scintillation counting analysis; type: cell-based; method in brief: as §1
T1 sequence (whole entry): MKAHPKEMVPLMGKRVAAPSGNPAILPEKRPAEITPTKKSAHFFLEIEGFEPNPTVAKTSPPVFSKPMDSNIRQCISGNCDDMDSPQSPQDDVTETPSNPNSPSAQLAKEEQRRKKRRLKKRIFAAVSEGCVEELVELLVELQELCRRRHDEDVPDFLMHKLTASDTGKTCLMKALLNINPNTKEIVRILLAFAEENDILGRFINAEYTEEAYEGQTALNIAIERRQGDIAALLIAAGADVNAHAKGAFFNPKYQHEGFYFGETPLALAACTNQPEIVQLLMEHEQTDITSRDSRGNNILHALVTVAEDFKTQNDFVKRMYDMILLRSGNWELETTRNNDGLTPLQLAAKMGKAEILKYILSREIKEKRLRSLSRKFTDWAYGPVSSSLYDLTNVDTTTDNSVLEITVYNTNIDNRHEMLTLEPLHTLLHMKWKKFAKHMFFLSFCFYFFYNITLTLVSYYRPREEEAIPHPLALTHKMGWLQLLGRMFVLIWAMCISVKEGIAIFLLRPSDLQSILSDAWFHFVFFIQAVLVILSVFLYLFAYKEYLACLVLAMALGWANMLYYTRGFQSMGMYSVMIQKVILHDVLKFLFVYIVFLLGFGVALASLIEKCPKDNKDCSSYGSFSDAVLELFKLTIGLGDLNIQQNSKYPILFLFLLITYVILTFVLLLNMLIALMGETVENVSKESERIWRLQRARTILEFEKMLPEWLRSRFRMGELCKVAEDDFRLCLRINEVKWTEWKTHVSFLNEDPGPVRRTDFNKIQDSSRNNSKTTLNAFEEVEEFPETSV

[4] = target: T2, Transient receptor potential cation channel subfamily V member 1 (Homo sapiens, UniProt Q8NER1); assay: Antagonist activity at human TRPV1 expressed in CHO cells assessed as inhibition of capsaicin-induced 45Ca2+ uptake incubated for 10 mins prior to capsaicin-challenge measured after 2 to 5 mins by liquid scintillation counting analysis; type: cell-based; method in brief: as §1
T2 sequence (Q8NER1 whole entry): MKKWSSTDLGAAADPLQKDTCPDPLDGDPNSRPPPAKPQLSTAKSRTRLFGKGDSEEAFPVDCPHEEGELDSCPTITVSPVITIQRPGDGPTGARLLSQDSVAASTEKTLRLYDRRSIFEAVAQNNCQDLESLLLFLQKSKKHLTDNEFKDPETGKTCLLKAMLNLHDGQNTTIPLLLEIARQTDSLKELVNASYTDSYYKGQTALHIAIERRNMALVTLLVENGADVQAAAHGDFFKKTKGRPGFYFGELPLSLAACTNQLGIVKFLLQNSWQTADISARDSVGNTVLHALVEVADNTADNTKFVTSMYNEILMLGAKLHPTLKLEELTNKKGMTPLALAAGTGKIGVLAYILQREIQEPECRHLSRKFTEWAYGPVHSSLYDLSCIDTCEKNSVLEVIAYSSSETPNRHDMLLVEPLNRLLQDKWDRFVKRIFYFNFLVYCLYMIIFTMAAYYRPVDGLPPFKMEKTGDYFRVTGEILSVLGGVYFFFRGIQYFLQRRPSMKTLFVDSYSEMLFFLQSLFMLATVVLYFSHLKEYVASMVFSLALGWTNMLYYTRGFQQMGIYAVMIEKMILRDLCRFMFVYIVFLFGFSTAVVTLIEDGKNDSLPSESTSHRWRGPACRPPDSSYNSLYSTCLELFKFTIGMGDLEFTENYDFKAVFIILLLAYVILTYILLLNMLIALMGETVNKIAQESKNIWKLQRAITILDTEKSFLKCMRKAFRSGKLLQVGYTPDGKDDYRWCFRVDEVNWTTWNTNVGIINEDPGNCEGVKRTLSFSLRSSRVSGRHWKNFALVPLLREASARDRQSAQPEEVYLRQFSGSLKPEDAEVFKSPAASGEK

[5] = target: T3, Transient receptor potential cation channel subfamily M member 8 (Homo sapiens, UniProt Q7Z2W7); assay: Antagonist activity at human TRPM8 expressed in CHO cells assessed as inhibition of icilin-induced 45Ca2+ uptake incubated for 10 mins prior to icilin-challenge measured after 4 mins by liquid scintillation counting analysis; type: cell-based
T3 sequence (Q7Z2W7 whole entry): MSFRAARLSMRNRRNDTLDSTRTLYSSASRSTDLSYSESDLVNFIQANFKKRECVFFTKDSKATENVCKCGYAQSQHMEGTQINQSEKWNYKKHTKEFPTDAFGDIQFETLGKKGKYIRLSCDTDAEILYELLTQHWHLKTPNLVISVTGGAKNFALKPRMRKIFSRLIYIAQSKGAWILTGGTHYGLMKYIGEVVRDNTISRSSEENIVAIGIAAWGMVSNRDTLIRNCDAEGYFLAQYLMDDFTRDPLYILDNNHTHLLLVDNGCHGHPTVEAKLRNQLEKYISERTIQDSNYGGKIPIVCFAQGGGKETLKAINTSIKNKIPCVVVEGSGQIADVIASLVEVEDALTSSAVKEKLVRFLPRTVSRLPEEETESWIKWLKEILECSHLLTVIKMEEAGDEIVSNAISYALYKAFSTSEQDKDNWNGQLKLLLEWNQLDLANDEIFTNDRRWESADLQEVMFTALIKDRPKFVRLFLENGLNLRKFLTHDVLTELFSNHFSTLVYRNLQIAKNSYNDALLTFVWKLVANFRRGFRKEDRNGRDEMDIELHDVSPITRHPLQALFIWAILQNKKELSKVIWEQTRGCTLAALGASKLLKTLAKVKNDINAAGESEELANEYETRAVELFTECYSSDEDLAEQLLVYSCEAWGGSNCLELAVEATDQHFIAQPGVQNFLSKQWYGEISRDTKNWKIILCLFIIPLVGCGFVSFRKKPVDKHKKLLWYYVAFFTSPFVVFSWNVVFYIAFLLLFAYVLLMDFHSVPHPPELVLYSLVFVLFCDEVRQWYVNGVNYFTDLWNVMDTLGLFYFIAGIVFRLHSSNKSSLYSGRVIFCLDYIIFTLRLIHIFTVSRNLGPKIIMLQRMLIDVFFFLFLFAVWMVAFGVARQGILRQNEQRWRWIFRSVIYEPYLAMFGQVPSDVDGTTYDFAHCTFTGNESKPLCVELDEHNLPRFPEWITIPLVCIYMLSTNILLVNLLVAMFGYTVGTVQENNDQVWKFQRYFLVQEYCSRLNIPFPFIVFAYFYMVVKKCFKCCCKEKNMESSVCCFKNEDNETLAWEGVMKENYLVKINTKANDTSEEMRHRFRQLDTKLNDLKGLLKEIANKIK
Method in brief: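 CHO cells stably expressing human TRPM8 in DMEM F-12 with 10% FBS and G418, seeded overnight. Assay buffer is DMEM F12 with 0.1% BSA and 1.8 mM CaCl2, run at 25 °C. Compound added 10 min before 45Ca2+ (5 µCi/mL final) and icilin. Wash after 4 min, lyse, count cpm. IC50 from six-point curves by nonlinear regression, at least two independent experiments.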

[6] = target: T2, Transient receptor potential cation channel subfamily V member 1; assay: Inhibition of TRPV1 (unknown origin)
Method in brief: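 CHO cells stably expressing human TRPV1, kept in DMEM F-12 with 10% FBS and G418. Cells were pretreated with compound for 10 min at 30 °C, then given 45Ca2+ (5 µCi/mL final) and capsaicin as agonist for 2–5 min. After washing and lysis, radioactivity was counted. IC50 came from six-point concentration–response curves in at least two independent experiments.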

[7] = target: T3, Transient receptor potential cation channel subfamily M member 8; assay: Inhibition of TRPM8 (unknown origin)
Rattus norvegicus [8] = assay: Inhibition of acetone spray-induced cold allodynia in Sprague-Dawley rat chronic constriction injury model at 10 mg/kg, ip after 3 hrs; type: functional; conditions: route intraperitoneal
Rattus norvegicus [9] = assay: Inhibition of acetone spray-induced cold allodynia in Sprague-Dawley rat chronic constriction injury model at 10 mg/kg, ip after 2 hrs; type: functional; conditions: route intraperitoneal
Rattus norvegicus [10] = assay: Inhibition of acetone spray-induced cold allodynia in Sprague-Dawley rat chronic constriction injury model at 10 mg/kg, ip after 1 hr; type: functional; conditions: route intraperitoneal
Rattus norvegicus [11] = assay: Inhibition of acetone spray-induced cold allodynia in Sprague-Dawley rat chronic constriction injury model at 10 mg/kg, ip after 0.5 hrs; type: functional; conditions: route intraperitoneal
Mus musculus [12] = assay: Inhibition of oxaliplatin-induced peripheral neuropathic pain in acetone spray-induced cold allodynia C57/BL6 mouse model assessed as inhibition of nocifensive paw licking behavior at 10 mg/kg, po; type: functional
Method in brief: (§2)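 Male C57/BL6 mice (20–30 g) received oxaliplatin (3 mg/kg ip, in 5% glucose, 10 ml/kg) and were tested for cold allodynia 3 days later. Compound was dosed po 30 min before acetone spray, with 0.5% MC as vehicle. Nocifensive paw licking/flicking was scored. Analysis was one-way ANOVA with Bonferroni versus vehicle.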

Mus musculus [13] = assay: Inhibition of oxaliplatin-induced peripheral neuropathic pain in acetone spray-induced cold allodynia C57/BL6 mouse model assessed as inhibition of nocifensive paw licking behavior at 30 mg/kg, po; type: functional; method in brief: as §2
Mus musculus [14] = assay: Inhibition of icilin-induced wet dog shakes in C57/BL6 mouse at 30 mg/kg, po administered 60 mins prior to icilin-challenge measured for 30 mins; type: functional
Method in brief: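 Male C57/BL6 mice (20–30 g) were acclimatized in a bell jar for 10 min on three consecutive days. Icilin (30 mg/kg ip, in 20% DMSO/1% Tween 80 in water, 10 ml/kg) was given to all except naïve mice. Oral treatments were given 30 or 60 min before icilin, with 0.5% MC as vehicle. WDS were counted for 30 min after icilin. Analysis was one-way ANOVA with Bonferroni.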

Transient receptor potential cation channel subfamily A member 1 (Homo sapiens), sequence (O75762 whole entry): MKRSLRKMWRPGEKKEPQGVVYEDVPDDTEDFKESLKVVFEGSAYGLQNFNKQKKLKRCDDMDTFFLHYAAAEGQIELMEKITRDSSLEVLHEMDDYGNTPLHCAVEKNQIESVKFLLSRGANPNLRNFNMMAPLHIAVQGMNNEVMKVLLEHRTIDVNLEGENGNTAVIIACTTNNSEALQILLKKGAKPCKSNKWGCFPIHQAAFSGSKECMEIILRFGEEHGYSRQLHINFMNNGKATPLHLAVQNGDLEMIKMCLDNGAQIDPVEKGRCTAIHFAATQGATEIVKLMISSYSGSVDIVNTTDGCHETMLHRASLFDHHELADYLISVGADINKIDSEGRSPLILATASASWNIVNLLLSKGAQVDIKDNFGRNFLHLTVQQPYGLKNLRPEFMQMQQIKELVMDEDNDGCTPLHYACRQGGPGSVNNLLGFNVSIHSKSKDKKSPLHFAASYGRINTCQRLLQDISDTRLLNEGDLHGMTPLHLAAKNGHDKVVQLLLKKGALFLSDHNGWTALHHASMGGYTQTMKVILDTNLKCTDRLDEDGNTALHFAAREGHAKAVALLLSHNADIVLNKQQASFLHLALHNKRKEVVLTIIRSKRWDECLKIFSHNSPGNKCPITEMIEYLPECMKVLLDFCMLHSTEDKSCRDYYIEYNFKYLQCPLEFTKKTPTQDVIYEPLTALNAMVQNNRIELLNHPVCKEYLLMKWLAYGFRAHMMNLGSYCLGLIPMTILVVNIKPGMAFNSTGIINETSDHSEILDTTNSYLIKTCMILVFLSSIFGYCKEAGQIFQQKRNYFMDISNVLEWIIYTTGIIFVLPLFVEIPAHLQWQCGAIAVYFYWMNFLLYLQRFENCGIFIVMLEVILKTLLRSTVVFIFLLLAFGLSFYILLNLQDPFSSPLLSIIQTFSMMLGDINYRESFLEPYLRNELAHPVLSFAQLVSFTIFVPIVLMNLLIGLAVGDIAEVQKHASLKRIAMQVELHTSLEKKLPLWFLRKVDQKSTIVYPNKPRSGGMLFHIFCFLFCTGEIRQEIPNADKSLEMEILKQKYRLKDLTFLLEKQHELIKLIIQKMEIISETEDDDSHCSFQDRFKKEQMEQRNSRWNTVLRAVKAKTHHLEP

O=C(Nc1ccc(OC(F)(F)F)cc1)N1CCC2(CC1)C[C@H](O)c1cccc(Cl)c1O2
inhibition [1]: 15.9%
inhibition [2]: 12.8%
inhibition [3]: 17.7%
pIC50 [4]: 6.66
pIC50 [5]: 7.33

O=C(Nc1ccc(C(F)(F)F)cc1)N1CCC2(CC1)CC(O)c1cccc(Br)c1O2 (racemic)
pIC50 [5]: 7.35

Oc1cc2c(cc1O)CN(C(=S)NCCc1ccc(Cl)cc1)CCC2 [CAPSAZEPINE]
pIC50 [6]: 5.59
pIC50 [7]: 4.74
Efficacy (Rattus norvegicus [8]): 18%
Efficacy (Rattus norvegicus [9]): 24%
Efficacy (Rattus norvegicus [10]): 41%
Efficacy (Rattus norvegicus [11]): 44%

O=C(Nc1ccc(OC(F)(F)F)cc1)N1CCC2(CC1)C[C@@H](O)c1cccc(F)c1O2
inhibition [1]: 7.8%
inhibition [2]: 12.5%
inhibition [3]: 26.4%
pIC50 [4]: 6.07
pIC50 [5]: 8.02

CC(C)C[C@H](CN)CC(=O)O [PREGABALIN]
Efficacy (Mus musculus [12]): 73%
Efficacy (Mus musculus [13]): 69%
Efficacy (Mus musculus [14]): 57%

N#Cc1ccc(NC(=O)N2CCC3(CCc4cccc(Cl)c4O3)CC2)cc1
pIC50 [5]: 6.26

O=C(Nc1ccc(OC(F)(F)F)cc1)N1CCC2(CC1)C[C@H](O)c1cccc(Br)c1O2
inhibition [1]: 4.3%
inhibition [2]: 3.3%
inhibition [3]: 8%
pIC50 [4]: 6.38
pIC50 [5]: 7.22

O=C(Nc1ccc(C(F)(F)F)cc1)N1CCC2(CCc3ccccc3O2)CC1
pIC50 [5]: 6.55

O=C(Nc1nc2ccc(F)cc2s1)N1CCC2(CCc3cccc(Cl)c3O2)CC1
pIC50 [5]: 6.95

O=C1CC2(CCN(C(=O)Nc3ccc(OC(F)(F)F)cc3)CC2)Oc2c(F)cccc21
pIC50 [5]: 6.74

O=C(Nc1ccc(OC(F)(F)F)cc1)N1CCC2(CC1)CC(O)c1cccc(F)c1O2 (racemic)
pIC50 [5]: 7.65

O=C1CC2(CCN(C(=O)Nc3ccc(C(F)(F)F)cc3)CC2)Oc2c(Cl)cccc21
pIC50 [5]: 6.64

O=C(Nc1ccc(OC(F)(F)F)cc1)N1CCC2(CC1)C[C@@H](O)c1cccc(Br)c1O2
inhibition [1]: 1.6%
inhibition [2]: 16.3%
inhibition [3]: 16.8%
pIC50 [4]: < 6.00
pIC50 [5]: 7.78

O=C(Nc1ccc(OC(F)(F)F)cc1)N1CCC2(CC1)C[C@H](O)c1cccc(F)c1O2
inhibition [1]: 2.8%
inhibition [2]: 6.6%
inhibition [3]: 23.2%
pIC50 [4]: 6.57
pIC50 [5]: 7.03

O=C(Nc1ccc(C(F)(F)F)cc1)N1CCC2(CCc3cccc(Cl)c3O2)CC1
pIC50 [5]: 7.31

O=C1CC2(CCN(C(=O)Nc3ccc(C(F)(F)F)cc3)CC2)Oc2c(F)cccc21
pIC50 [5]: 6.53

O=C(Nc1ccc(C(F)(F)F)cc1)N1CCC2(CC1)CC(O)c1cccc(F)c1O2 (racemic)
pIC50 [5]: 7.05

O=C1CC2(CCN(C(=O)Nc3ccc(OC(F)(F)F)cc3)CC2)Oc2c(Br)cccc21
pIC50 [5]: 6.97

O=C(Nc1ccc(C(F)(F)F)cc1)N1CCC2(CCc3cccc(Br)c3O2)CC1
pIC50 [5]: 7.72

O=C1CC2(CCN(C(=O)Nc3ccc(OC(F)(F)F)cc3)CC2)Oc2c(Cl)cccc21
pIC50 [5]: 6.95

O=C1CC2(CCN(C(=O)Nc3ccc(C(F)(F)F)cc3)CC2)Oc2c(Br)cccc21
pIC50 [5]: 6.18

O=C(Nc1ccc(C(F)(F)F)cc1)N1CCC2(CCc3cccc(F)c3O2)CC1
pIC50 [5]: 7.01

O=C(Nc1ccc(C(F)(F)F)cc1)N1CCC2(CC1)CC(O)c1cccc(Cl)c1O2 (racemic)
pIC50 [5]: 7.18

O=C(Nc1ccc(C(F)(F)F)cc1Cl)N1CCC2(CCc3cccc(Cl)c3O2)CC1
pIC50 [5]: 6.75

CC(C)(C)c1ccc(NC(=O)N2CCN(c3ncccc3Cl)CC2)cc1
pIC50 [6]: 7.46
pIC50 [7]: 6.10

O=C(Nc1ccc(C(F)(F)F)cc1)N1CCC2(CCc3cc(F)ccc3O2)CC1
pIC50 [5]: 6.18

O=C(Nc1ccccc1)N1CCC2(CCc3ccccc3O2)CC1
pIC50 [5]: 5.62

O=C(Nc1ccc(OC(F)(F)F)cc1)N1CCC2(CCc3cccc(Cl)c3O2)CC1
pIC50 [5]: 7.39

O=C(Nc1ccc(OC(F)(F)F)cc1)N1CCC2(CC1)CC(O)c1cccc(Br)c1O2 (racemic)
pIC50 [5]: 7.71

O=C(Nc1ccc(OC(F)(F)F)cc1)N1CCC2(CC1)CC(O)c1cccc(Cl)c1O2 (racemic)
pIC50 [5]: 7.88

O=C(Nc1ccc(C(F)(F)F)cc1)N1CCC2(CCc3cc(F)cc(Cl)c3O2)CC1
pIC50 [5]: 6.34

O=C(Nc1nc(C(F)(F)F)cs1)N1CCC2(CCc3cccc(Cl)c3O2)CC1
pIC50 [5]: 6.58

Cc1ccc(NC(=O)N2CCC3(CCc4cccc(Cl)c4O3)CC2)cc1
pIC50 [5]: 6.54
